Data: BindingDB's records for doi:10.1016/j.bmc.2014.09.025 (Johns Hopkins University, 2014)

Target: T1, Mas-related G-protein coupled receptor member X1 (Mus musculus, UniProt Q8CIP3)
T1 sequence (Q8CIP3 whole entry): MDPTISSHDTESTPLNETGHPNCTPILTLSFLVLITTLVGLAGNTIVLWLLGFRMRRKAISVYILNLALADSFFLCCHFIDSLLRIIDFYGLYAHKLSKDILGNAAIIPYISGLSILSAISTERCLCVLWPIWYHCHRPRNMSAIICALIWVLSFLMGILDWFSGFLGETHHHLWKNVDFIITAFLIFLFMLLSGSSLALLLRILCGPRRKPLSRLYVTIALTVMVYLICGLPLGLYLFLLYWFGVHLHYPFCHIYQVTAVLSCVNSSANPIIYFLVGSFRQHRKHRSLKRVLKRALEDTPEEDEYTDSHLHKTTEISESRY
Assay: Agonist activity at mouse MrgC11 transfected in HEK293 cells by FLIPR assay
In short: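 Rodent Mrg receptors were transiently transfected into HEK293 or KNRK cells, which were plated at 25,000 cells/well and imaged 2 days later. Cells were loaded with 2 μM Fluo 4AM and 1% Trypan Red in HBSS for 50 min at 37°C, then held 10 min at room temperature.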

- EC50: 31.6 µM
Compound: N=C(N)Nc1cccc(C(N)C(=O)N[C@@H](Cc2ccccc2)C(N)=O)c1 (stereo partly specified)
